From ChEMBL document CHEMBL3091449, “Synthesis and antimicrobial profile of N-substituted imidazolium oximes and their monoquaternary salts against multidrug resistant bacteria” (2013)
Converted amounts (≈) assume the structure as drawn.

Assays:
Type in all cases: functional
[1] = system: Aeromonas hydrophila; assay: Antibacterial activity against TEM-1/SHV-12 expressing Aeromonas hydrophila isolate 268 after 18 to 24 hrs by two-fold broth microdilution assay
Outline: (§1)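 CLSI two-fold broth microdilution was used. Compounds were dissolved in DMSO, brought to 10 mg/mL in medium, then serially diluted in Mueller Hinton broth over 400–0.09 µg/mL. Overnight MHB cultures were diluted to 10^6 CFU/mL, and 10 µL was added per well. Plates were incubated 18–24 h at 37 °C, then 0.2 mg/mL INT was added for 30 min at 37 °C. MIC was the lowest concentration with no visible growth or pink colour, triplicate.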

[2] = system: Escherichia coli; assay: Antibacterial activity against […] expressing Escherichia coli isolate 4024 after 18 to 24 hrs by two-fold broth microdilution assay
Outline: (§2)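 CLSI two-fold broth microdilution. Compounds dissolved in DMSO, 10 mg/mL stock, serially diluted to 400–0.09 µg/mL in Mueller Hinton broth. Wells inoculated with 10^6 CFU/mL bacteria and incubated 18–24 h at 37 °C. 0.2 mg/mL INT added for 30 min. MIC taken as the lowest concentration with no visible growth or pink colour. Triplicate.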

[3] = system: Klebsiella pneumoniae; assay: Antibacterial activity against TEM-1/SHV-12 expressing Klebsiella pneumoniae isolate 303 after 18 to 24 hrs by two-fold broth microdilution assay; outline: as §1
[4] = system: Acinetobacter baumannii; assay: Antibacterial activity against SIM-1 expressing Acinetobacter baumannii isolate 170 after 18 to 24 hrs by two-fold broth microdilution assay; outline: as §2
[5] = system: Stenotrophomonas maltophilia; assay: Antibacterial activity against […] expressing Stenotrophomonas maltophilia isolate 125 after 18 to 24 hrs by two-fold broth microdilution assay; outline: as §1
[6] = system: Escherichia coli; assay: Antibacterial activity against TEM-1/SHV-12 expressing Escherichia coli isolate 237 after 18 to 24 hrs by two-fold broth microdilution assay; outline: as §2
[7] = system: Aeromonas caviae; assay: Antibacterial activity against […] expressing Aeromonas caviae isolate 258 after 18 to 24 hrs by two-fold broth microdilution assay; outline: as §1
[8] = system: Escherichia coli; assay: Antibacterial activity against […] expressing Escherichia coli isolate 235 after 18 to 24 hrs by two-fold broth microdilution assay; outline: as §2
[9] = system: Pseudomonas aeruginosa; assay: Antibacterial activity against GIM-1 expressing Pseudomonas aeruginosa isolate 197 after 18 to 24 hrs by two-fold broth microdilution assay; outline: as §1
[10] = system: Kluyvera intermedia; assay: Antibacterial activity against TEM-1/SHV-12/[…] expressing Enterobacter intermedius isolate 243 after 18 to 24 hrs by two-fold broth microdilution assay; outline: as §1
[11] = system: Enterobacter cloacae; assay: Antibacterial activity against CTX-15 expressing Enterobacter cloacae isolate 51 after 18 to 24 hrs by two-fold broth microdilution assay
[12] = system: Enterobacter cloacae; assay: Antibacterial activity against TEM-1/CTX-M-15 expressing Enterobacter cloacae isolate 62 after 18 to 24 hrs by two-fold broth microdilution assay
[13] = system: Enterobacter cloacae; assay: Antibacterial activity against TEM-1/SHV-12 expressing Enterobacter cloacae isolate 306 after 18 to 24 hrs by two-fold broth microdilution assay
[14] = system: Aeromonas caviae; assay: Antibacterial activity against TEM-1/CTX-M-15 expressing Aeromonas caviae isolate 260 after 18 to 24 hrs by two-fold broth microdilution assay; outline: as §1
[15] = system: Bacillus cereus; assay: Antibacterial activity against Bacillus cereus ATCC 11778 assessed as diameter of zone of inhibition at 250 ug/disc after 24 hrs by disc diffusion method; conditions: ATCC 11778, 24 h, read-out: DIZ
Outline: (§3)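 Bacteria were grown overnight at 37 °C in TSB to about 10^6 cfu/mL, and 100 µL was spread on Mueller Hinton agar. Sterile 6 mm discs were each loaded with 25 µL of a 10 mg/mL stock in 96% ethanol, giving 250 µg/disc. Ethanol served as the negative control. Plates were incubated 24 h at 37 °C. Inhibition zone diameter was measured including the disc, in triplicate, as mean ± SE.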

[16] = system: Clostridium perfringens; assay: Antibacterial activity against Clostridium perfringens FNSST 4999 assessed as diameter of zone of inhibition at 250 ug/disc after 24 hrs by disc diffusion method; conditions: FNSST 4999, 24 h, read-out: DIZ
Outline: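 Disc diffusion per CLSI: 100 µL of 10^6 cfu/mL bacterial suspension spread on Mueller Hinton agar. 6 mm discs loaded with 25 µL of 10 mg/mL compound stock in 96% ethanol (250 µg/disc); ethanol as negative control. Incubated 24 h at 37 °C. Inhibition zone diameter measured in mm including the disc, triplicate, reported as mean ± SE.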

[17] = system: Pseudomonas aeruginosa; assay: Antibacterial activity against Pseudomonas aeruginosa FNSST 982 assessed as diameter of zone of inhibition at 250 ug/disc after 24 hrs by disc diffusion method; conditions: FNSST 982, 24 h, read-out: DIZ; outline: as §3
[18] = system: Enterococcus faecalis; assay: Antibacterial activity against Enterococcus faecalis ATCC 29212 after 18 to 24 hrs by two-fold broth microdilution assay; outline: as §1
[19] = system: Aspergillus fumigatus; assay: Antifungal activity against Aspergillus fumigatus FNSST 3833 assessed as diameter of zone of inhibition at 250 ug/disc after 72 hrs by disc diffusion method; conditions: FNSST 3833, 72 h, read-out: DIZ
Outline: (§4)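 Fungi were grown overnight at 30 °C in Sabouraud dextrose broth to 10^4 cfu/mL, and 100 µL was spread on Sabouraud dextrose agar. 6 mm discs carried 250 µg (25 µL of a 10 mg/mL stock in 96% ethanol), with ethanol as the negative control. Incubation was at 30 °C for 48 h (yeast) or 72 h (molds). Zone diameter was read including the disc, in triplicate, mean ± SE.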

[20] = system: Staphylococcus aureus; assay: Antibacterial activity against Staphylococcus aureus ATCC 25923 after 18 to 24 hrs by two-fold broth microdilution assay; outline: as §1
[21] = system: Klebsiella pneumoniae; assay: Antibacterial activity against Klebsiella pneumoniae FNSST 011 assessed as diameter of zone of inhibition at 250 ug/disc after 24 hrs by disc diffusion method; conditions: FNSST 011, 24 h, read-out: DIZ; outline: as §3
[22] = system: Talaromyces funiculosus; assay: Antifungal activity against Penicillium funiculosum FNSST 3724 assessed as diameter of zone of inhibition at 250 ug/disc after 72 hrs by disc diffusion method; conditions: FNSST 3724, 72 h, read-out: DIZ; outline: as §4
[23] = system: Escherichia coli; assay: Antibacterial activity against Escherichia coli FNSST 982 after 18 to 24 hrs by two-fold broth microdilution assay; outline: as §1
[24] = system: Escherichia coli; assay: Antibacterial activity against Escherichia coli FNSST 982 assessed as diameter of zone of inhibition at 250 ug/disc after 24 hrs by disc diffusion method; conditions: FNSST 982, 24 h, read-out: DIZ; outline: as §3
[25] = system: Staphylococcus aureus; assay: Antibacterial activity against Staphylococcus aureus ATCC 25923 assessed as diameter of zone of inhibition at 250 ug/disc after 24 hrs by disc diffusion method; conditions: ATCC 25923, 24 h, read-out: DIZ; outline: as §3
[26] = system: Escherichia coli; assay: Ratio of gentamicin MIC to compound MIC for Escherichia coli FNSST 982
[27] = system: Aeromonas hydrophila; assay: Antibacterial activity against Aeromonas hydrophila FNSST 014 after 18 to 24 hrs by two-fold broth microdilution assay; outline: as §1
[28] = system: Pseudomonas aeruginosa; assay: Antibacterial activity against Pseudomonas aeruginosa FNSST 982 after 18 to 24 hrs by two-fold broth microdilution assay; outline: as §1
[29] = system: Bacillus cereus; assay: Antibacterial activity against Bacillus cereus ATCC 11778 after 18 to 24 hrs by two-fold broth microdilution assay; outline: as §1
[30] = system: Clostridium perfringens; assay: Antibacterial activity against Clostridium perfringens FNSST 4999 after 18 to 24 hrs by two-fold broth microdilution assay; outline: as §2
[31] = system: Klebsiella pneumoniae; assay: Antibacterial activity against Klebsiella pneumoniae FNSST 011 after 18 to 24 hrs by two-fold broth microdilution assay; outline: as §1
[32] = system: Candida albicans; assay: Antifungal activity against Candida albicans ATCC 10231 assessed as diameter of zone of inhibition at 250 ug/disc after 48 hrs by disc diffusion method; conditions: ATCC 10231, 48 h, read-out: DIZ; outline: as §4
[33] = system: Aeromonas hydrophila; assay: Antibacterial activity against Aeromonas hydrophila FNSST 014 assessed as diameter of zone of inhibition at 250 ug/disc after 24 hrs by disc diffusion method; conditions: FNSST 014, 24 h, read-out: DIZ; outline: as §3
[34] = system: Enterococcus faecalis; assay: Antibacterial activity against Enterococcus faecalis ATCC 29212 assessed as diameter of zone of inhibition at 250 ug/disc after 24 hrs by disc diffusion method; conditions: ATCC 29212, 24 h, read-out: DIZ; outline: as §3
[35] = system: Pseudomonas aeruginosa; assay: Ratio of gentamicin MIC to compound MIC for Pseudomonas aeruginosa FNSST 982

| SMILES | MIC [1] | MIC [2] | MIC [3] | MIC [4] | MIC [5] | MIC [6] | MIC [7] | MIC [8] | MIC [9] | MIC [10] | MIC [11] | MIC [12] | MIC [13] | MIC [14] | zone of inhibition at 250 µg/disc [15] | zone of inhibition at 250 µg/disc [16] | zone of inhibition at 250 µg/disc [17] | MIC [18] | zone of inhibition at 250 µg/disc [19] | MIC [20] | further results |
| --- | --- | --- | --- | --- | --- | --- | --- | --- | --- | --- | --- | --- | --- | --- | --- | --- | --- | --- | --- | --- | --- |
| CN(C)[C@@H]1C(O)=C(C(N)=O)C(=O)[C@@]2(O)C(O)=C3C(=O)c4c(O)cccc4[C@@](C)(O)[C@H]3C[C@@H]12 [TETRACYCLINE] | 8 µg/mL (≈ 18 µM) | 16 µg/mL (≈ 36 µM) | 256 µg/mL (≈ 576 µM) | 64 µg/mL (≈ 144 µM) | 128 µg/mL (≈ 288 µM) | 128 µg/mL (≈ 288 µM) | 64 µg/mL (≈ 144 µM) | 32 µg/mL (≈ 72 µM) | > 8 µg/mL | 16 µg/mL (≈ 36 µM) | 64 µg/mL (≈ 144 µM) | 16 µg/mL (≈ 36 µM) | 16 µg/mL (≈ 36 µM) | 128 µg/mL (≈ 288 µM) |  |  |  |  |  |  |  |
| O/N=C/c1n(Cc2ccccc2)cc[n+]1-c1ccccc1.[Br-] |  |  |  |  |  |  |  |  |  |  |  |  |  |  | 15 mm | 16.6 mm | 14.9 mm | 25 µg/mL | 20.8 mm | 12.5 µg/mL | zone of inhibition at 250 µg/disc [21]: 15.5 mm; zone of inhibition at 250 µg/disc [22]: 17.4 mm; MIC [23]: 3.12 µg/mL; zone of inhibition at 250 µg/disc [24]: 12.3 mm; zone of inhibition at 250 µg/disc [25]: 12.5 mm; Ratio [26]: 10; MIC [27]: 25 µg/mL; MIC [28]: 25 µg/mL; MIC [29]: 25 µg/mL; MIC [30]: 25 µg/mL; MIC [31]: 31.2 µg/mL; zone of inhibition at 250 µg/disc [32]: 18.1 mm; zone of inhibition at 250 µg/disc [33]: 15.3 mm; zone of inhibition at 250 µg/disc [34]: 13.3 mm |
| O/N=C/c1nccn1Cc1ccccc1 |  |  |  |  |  |  |  |  |  |  |  |  |  |  | 17.5 mm | 15.9 mm | 17.9 mm | 6.25 µg/mL (≈ 31.1 µM) | 11.5 mm | 6.25 µg/mL (≈ 31.1 µM) | zone of inhibition at 250 µg/disc [21]: 15.8 mm; zone of inhibition at 250 µg/disc [22]: 17.6 mm; MIC [23]: 25 µg/mL (≈ 124 µM); Ratio [35]: 5; zone of inhibition at 250 µg/disc [24]: 17.3 mm; zone of inhibition at 250 µg/disc [25]: 10.8 mm; MIC [27]: 25 µg/mL (≈ 124 µM); MIC [28]: 12.5 µg/mL (≈ 62.1 µM); MIC [29]: 6.25 µg/mL (≈ 31.1 µM); MIC [30]: 50 µg/mL (≈ 248 µM); MIC [31]: 25 µg/mL (≈ 124 µM); zone of inhibition at 250 µg/disc [32]: 17.2 mm; zone of inhibition at 250 µg/disc [33]: 10.1 mm; zone of inhibition at 250 µg/disc [34]: 14.9 mm |
| CC(C)(O/N=C(\C(=O)N[C@@H]1C(=O)N2C(C(=O)[O-])=C(C[n+]3ccccc3)CS[C@H]12)c1csc(N)n1)C(=O)O [CEFTAZIDIME] | 64 µg/mL (≈ 117 µM) | 16 µg/mL (≈ 29.3 µM) | 128 µg/mL (≈ 234 µM) | > 256 µg/mL | 128 µg/mL (≈ 234 µM) | 8 µg/mL (≈ 14.6 µM) | 4 µg/mL (≈ 7.32 µM) | 64 µg/mL (≈ 117 µM) | 256 µg/mL (≈ 468 µM) | 8 µg/mL (≈ 14.6 µM) | 16 µg/mL (≈ 29.3 µM) | > 256 µg/mL | > 256 µg/mL | 128 µg/mL (≈ 234 µM) |  |  |  |  |  |  |  |
| NC[C@H]1O[C@H](O[C@H]2[C@H](O)[C@@H](O[C@H]3O[C@H](CO)[C@@H](O)[C@H](N)[C@H]3O)[C@H](N)C[C@@H]2N)[C@H](N)C[C@@H]1O [TOBRAMYCIN] | 16 µg/mL (≈ 34.2 µM) | 32 µg/mL (≈ 68.4 µM) | 2 µg/mL (≈ 4.28 µM) | 16 µg/mL (≈ 34.2 µM) | 8 µg/mL (≈ 17.1 µM) | 64 µg/mL (≈ 137 µM) | 32 µg/mL (≈ 68.4 µM) | 16 µg/mL (≈ 34.2 µM) | 16 µg/mL (≈ 34.2 µM) | > 32 µg/mL | > 32 µg/mL | 32 µg/mL (≈ 68.4 µM) | 16 µg/mL (≈ 34.2 µM) | 32 µg/mL (≈ 68.4 µM) |  |  |  |  |  |  |  |
